# Activity calls are given as the source filed them. The rule behind the calls is not given here.
# Experiments:
# A-375 [1] = assay: Induction of cell cycle arrest in human A375 cells assessed as accumulation at S phase at 4 ug/mL incubated for 18 hrs by propidium iodide staining based flow cytometry (reference value: 37.2%); type: functional
# Summary of the method: (§1)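 A375 cells treated at 10 or 4 µg/ml for 6 h, given 0 or 8 Gy X-ray, then 12 h more. Trypsinized, washed in PBS, fixed overnight in ice-cold 75% ethanol at −20 °C. Stained with propidium iodide, 30 min at 37 °C in the dark; DNA content and sub-G1 population read by flow cytometry.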
# A-375 [2] = assay: Induction of cell morphological changes in human A375 cells incubated for 6 hrs followed by irradiation with 8 Gy X-ray at 37 degC for 12 hrs by microscopy; type: functional, cell-based
# A-375 [3] = assay: Increase in Bid cleavage in human A375 cells at 4 ug/mL incubated for 18 hrs by Western blotting method; type: functional, cell-based
# Summary of the method: (§2)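 A375 cells pretreated 6 h with compound at 4 µg/ml, given 0 or 8 Gy X-ray, then incubated 12 h more. Lysed in RIPA buffer, pH 7.4, with protease and phosphatase inhibitors; 50 µg protein run on SDS-PAGE and blotted to nitrocellulose. Blocked in 5% milk; primary antibodies 1:1000, 10 h at 4 °C; HRP secondary 1:2000.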
# A-375 [4] = assay: Induction of cell cycle arrest in human A375 cells assessed as accumulation at G2/M phase at 4 ug/mL incubated for 18 hrs by propidium iodide staining based flow cytometry (reference value: 13.9%); type: functional; summary of the method: as §1
# [5] = molecular target: c-Jun N-terminal kinase, JNK (Homo sapiens) (UniProt P45983+P53779+P45984); assay: Induction of JNK phosphorylation in human A375 cells at 4 ug/mL incubated for 18 hrs by Western blotting method; type: cell-based; details: A-375; summary of the method: as §2
# A-375 [6] = assay: Induction of cell cycle arrest in human A375 cells assessed as accumulation at S phase at 4 ug/mL incubated for 6 hrs followed by irradiation with 8 Gy X-ray at 37 degC for 12 hrs by propidium iodide staining based flow cytometry (reference value: 7.9%); type: functional; summary of the method: as §1
# A-375 [7] = assay: Induction of apoptosis in human A375 cells assessed as accumulation at subG1 phase at 4 ug/mL incubated for 6 hrs followed by irradiation with 8 Gy X-ray at 37 degC for 12 hrs by propidium iodide staining based flow cytometry (reference value: 2.3%); type: functional; summary of the method: as §1
# A-375 [8] = assay: Induction of apoptosis in human A375 cells assessed as caspase 3 activation at 2 ug/mL incubated for 6 hrs followed by irradiation with 8 Gy X-ray at 37 degC for 12 hrs by Western blotting method; type: functional, cell-based
# Summary of the method: (§3)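 A375 cells treated with 2 µg/ml alone or with 8 Gy X-ray (6 h pretreatment, then 12 h; 18 h total). RIPA lysates (50 µg protein) run on SDS-PAGE and immunoblotted for caspases and PARP cleavage. Reprobed for β-actin as loading control.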
# A-375 [9] = assay: Increase in Bax expression in human A375 cells at 4 ug/mL incubated for 6 hrs followed by irradiation with 8 Gy X-ray at 37 degC for 12 hrs by Western blotting method; type: functional, cell-based; summary of the method: as §2
# A-375 [10] = assay: Induction of apoptosis in human A375 cells assessed as caspase 3 activation at 2 ug/mL incubated for 6 hrs followed by irradiation with 8 Gy X-ray at 37 degC for 12 hrs by fluorometric assay; type: functional, cell-based
# Summary of the method: (§4)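 Cells seeded at 1 × 10⁶ per 10 cm dish and treated with 2 µg/ml alone or with 8 Gy X-ray for 18 h total. RIPA lysates clarified by spinning at 12,000 rpm for 5 min; 80 µg protein given Ac-DEVD-AMC (caspase-3), Ac-IETD-AMC (caspase-8) or Ac-LEHD-AMC (caspase-9). Incubated 2 h at 37 °C in the dark; fluorescence at 380/440 nm.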
# A-375 [11] = assay: Induction of cell shrinkage in human A375 cells incubated for 6 hrs followed by irradiation with 8 Gy X-ray at 37 degC for 12 hrs by microscopy; type: functional, cell-based
# Summary of the method: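 A375 cells in DMEM with 10% FBS, 37 °C, 5% CO2. Pretreated with agent 6 h, then 0 or 8 Gy X-ray from a linear accelerator at 1.5 Gy/min, room temperature. Incubated a further 12 h; morphology imaged.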
# A-375 [12] = assay: Reduction in Bid expression in human A375 cells at 4 ug/mL incubated for 6 hrs followed by irradiation with 8 Gy X-ray at 37 degC for 12 hrs by Western blotting method; type: functional, cell-based
# Summary of the method: (§5)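 A375 cells given […] for 6 h, then 0 or 8 Gy X-ray at 1.5 Gy/min and 12 h further culture. Lysis in ice-cold RIPA, pH 7.4, with protease and phosphatase inhibitors; protein by BCA. […] protein per lane on SDS-PAGE, transferred to nitrocellulose. Blocked in 5% milk/TBST. Primary 1:1000, 10 h, 4 °C; HRP secondary 1:2000, 1.5 h.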
# [13] = molecular target: T1, MAP kinase p38 (Homo sapiens) (UniProt O15264+Q15759+Q16539+P53778); assay: Induction of p38 phosphorylation in human A375 cells at 4 ug/mL incubated for 18 hrs by Western blotting method; type: cell-based; details: A-375; summary of the method: as §5
# A-375 [14] = assay: Induction of apoptosis in human A375 cells assessed as caspase 3 activation at 2 ug/mL incubated for 18 hrs by fluorometric assay; type: functional, cell-based; summary of the method: as §4
# A-375 [15] = assay: Induction of cell cycle arrest in human A375 cells assessed as accumulation at G1/G0 phase at 4 ug/mL incubated for 18 hrs by propidium iodide staining based flow cytometry (reference value: 48.9%); type: functional; summary of the method: as §1
# A-375 [16] = assay: Induction of apoptosis in human A375 cells assessed as caspase 9 activation at 2 ug/mL incubated for 18 hrs by fluorometric assay; type: functional, cell-based; summary of the method: as §4
# [17] = molecular target: T2, Thioredoxin reductase (Homo sapiens) (UniProt Q16881+Q9NNW7+Q86VQ6); assay: Inhibition of TrxR antioxidant enzyme activity in human A375 cells at 2 ug/mL incubated for 6 hrs followed by irradiation with 8 Gy X-ray at 37 degC for 12 hrs by insulin reduction assay; type: cell-based; details: A-375
# A-375 [18] = assay: Induction of cell cycle arrest in human A375 cells assessed as accumulation at G1/G0 phase at 4 ug/mL incubated for 6 hrs followed by irradiation with 8 Gy X-ray at 37 degC for 12 hrs by propidium iodide staining based flow cytometry (reference value: 44.9%); type: functional; summary of the method: as §1
# A-375 [19] = assay: Induction of cell cycle arrest in human A375 cells assessed as accumulation at G2/M phase at 4 ug/mL incubated for 6 hrs followed by irradiation with 8 Gy X-ray at 37 degC for 12 hrs by propidium iodide staining based flow cytometry (reference value: 47.2%); type: functional; summary of the method: as §1
# A-375 [20] = assay: Induction of apoptosis in human A375 cells assessed as caspase PARP cleavage at 2 ug/mL incubated for 18 hrs by Western blotting method; type: functional, cell-based; summary of the method: as §3
# A-375 [21] = assay: Increase in Bax expression in human A375 cells at 4 ug/mL incubated for 18 hrs by Western blotting method; type: functional, cell-based; summary of the method: as §2
# [22] = molecular target: T2, Thioredoxin reductase (Homo sapiens); assay: Inhibition of TrxR antioxidant enzyme activity in human A375 cells at 2 ug/mL after 18 hrs by insulin reduction assay; type: cell-based; details: A-375
# A-375 [23] = assay: Induction of ROS generation in human A375 cells at 4 ug/mL […] by DCF and DHE dye based fluorescence assay; type: functional, cell-based
# [24] = molecular target: T1, MAP kinase p38 (Homo sapiens); assay: Induction of p38 phosphorylation in human A375 cells at 4 ug/mL incubated for 6 hrs followed by irradiation with 8 Gy X-ray at 37 degC for 12 hrs by Western blotting method; type: cell-based; details: A-375; summary of the method: as §5
smiles,measurement,setting,value
COc1cc(-c2nc3cc(-c4ccc5n[se]nc5c4)ccc3[nH]2)cc(OC)c1OC,Activity,A-375 [1],34%
same,Activity,A-375 [2],Active
same,Activity,A-375 [3],Active
same,Activity,A-375 [4],44.4%
same,Activity,[5],Active
same,Activity,A-375 [6],30.6%
same,Activity,A-375 [7],57.1%
same,Activity,A-375 [8],Active
same,Activity,A-375 [9],Active
same,Activity,A-375 [10],Active
same,Activity,A-375 [11],Active
same,Activity,A-375 [12],Active
same,Activity,[13],Active
same,Activity,A-375 [14],Active
same,Activity,A-375 [15],21.6%
same,Activity,A-375 [16],Active
same,inhibition,[17],Active
same,Activity,A-375 [18],47.3%
same,Activity,A-375 [19],22.1%
same,Activity,A-375 [20],Active
same,Activity,A-375 [21],Active
same,inhibition,[22],Active
same,Activity,A-375 [23],Active
same,Activity,[24],Active

# — ChEMBL document CHEMBL3352644, “Selenadiazole derivatives as potent thioredoxin reductase inhibitors that enhance the radiosensitivity of cancer cells” (Eur J Med Chem, 2014)
